In all, about 350,000 compounds went through this assay and about 740 (0.21%) were called active. The entries come from a sample that favours actives as a whole. A number with no mark means an inactive call.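 The calls were made as follows: active = every replicate reaching activation of at least 50%, whatever the mean replicate activation; inconclusive = replicates that disagree or another doubt; inactive = the rest.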

The nature of this assay: compounds raising PGC1a acetylation signal, primary screen, PGC1a modulator project, cell-based, U2OS, AlphaScreen, signal-increasing mode (AID 651723). The following applies: overnight, at 15.6 µM, active compounds read high. The gist of the method:
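detection = AlphaScreen lysate read | assay system = U2OS cells expressing flag-PGC1a plus GCN5 | input = 7000 cells/well | dosing = one concentration | times = compound overnight at 37 °C, each detection step 1 h RT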
Background: Alpha assays give light when donor and acceptor beads are brought close together.
As for `Cc1cc(C)cc(N(CC(=O)Nc2c(C)n(C)n(-c3ccccc3)c2=O)S(C)(=O)=O)c1`, the activation was -49.5%. As for `COc1ccc(N(Cc2cc3cc(OC)ccc3[nH]c2=O)S(C)(=O)=O)cc1`, the figure is 69.9% (active); as for `COc1ccc(C#Cc2ccc([C@H]3[C@@H](CO)N4CCCCN(C(=O)Nc5ccccc5)C[C@H]34)cc2)cc1`, 77.7% (active). On to `c1ccc2c(-c3nn4nnnc4c4ccccc34)cccc2c1`, for which the activation is 71% (active). As for `CC(C)(C)c1cc(C(=O)N/N=C/c2ccc([N+](=O)[O-])s2)n[nH]1`, the figure is 80.1% (active); as for `CC(C)Cc1nn2c(=O)cc(O)nc2s1`, -40.3%. The same measure for `CCOCCc1nn2c(=O)cc(CSCC(=O)Nc3cccc(C)c3C)nc2s1`: -38.7%; for `O=S(=O)(O)c1nc2ccccc2n1Cc1ccc(Cl)cc1`: -47.2%; for `O=C(Cc1ccccc1)N1N=C(c2ccncc2)CC1(O)C(F)(F)F` (centres undefined): -50%.

For the compound `CC(C)C(OC(=O)c1cccs1)C(=O)NC1CCCCC1` (centres undefined), the activation was 90.6% (active). The same measure for `COc1ccc(CC(NC(C)=O)C(=O)N2CCN(C(=O)Nc3cccc(Cl)c3)CC2)cc1OC` (centres undefined): -50.7%; for `Cc1cc(C)nc(S/C=C/C(=O)c2ccccc2)n1`: 63.2% (active).

For the compound `Cc1ccc(S(=O)(=O)Nc2ccc3c(c2)C(=O)N([C@H](C)CO)C[C@H](C)[C@H](CN(C)C(=O)NC(C)C)OCCCC[C@@H](C)O3)cc1`, the activation is -41.5%. As for `Cc1cc(C)c(S(=O)(=O)NCC2CCC(C(=O)NCc3ccc4c(c3)OCO4)CC2)c(C)c1` (centres undefined), the figure is -43.2%; as for `CC(C)NC(=O)Nc1ccc2c(c1)C(=O)N([C@@H](C)CO)C[C@@H](C)[C@H](CN(C)S(=O)(=O)c1ccccc1)OCCCC[C@@H](C)O2`, -124%; as for `COc1ccc(NC(=O)C2(C)Cc3c(-c4cccc(NC(C)=O)c4)ccnc3O2)cc1` (centres undefined), 71.2% (active).

For `C[C@H]1CN([C@@H](C)CO)C(=O)c2cc(C#Cc3ccc(F)cc3)cnc2O[C@@H]1CN(C)C(=O)Nc1ccc(F)cc1`, the activation is -44%. Take `O=[N+]([O-])c1c(NCCO)cc(Sc2nc3ccccc3s2)c2nonc12`: the activation is -45%.

In the case of `Cc1oc2c(c1C(=O)N1CCOCC1)C(=O)c1ccccc1C2=O`, the activation is -42.9%. In the case of `CCOC(=O)c1c(-c2ccc(C)cc2C)csc1NC(=O)CSc1nnnn1C`, the activation was -46.2%.

Regarding `N#Cc1ccc(C(c2ccc(C#N)cc2)n2cncn2)cc1`, the activation is -48.6%. As to `CCc1cc2c(N3CCN(c4nnc(CC)s4)CC3)ncnc2s1`, the activation was 53.5% (active).

In the case of `NC(=O)Cc1ccc2c(c1)[nH]c1ccccc12`, the activation was 116% (active). The same measure for `Cc1cccc(NC(=O)c2ccc([N+](=O)[O-])o2)c1`: 149% (active).

Values taken from PubChem BioAssay AID651723 (Broad Institute, 2012).
